pIC50, pKd: −log10 of the molar value.
Tests used:
[1] = molecular target: Histone deacetylase 2 (Homo sapiens, UniProt Q92769); assay: Inhibition of C-terminal GST tagged human recombinant HDAC2 (1 to 488 residues) expressed in Baculovirus infected insect cells in presence of ATP
Summary of the method: (§1)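 HDAC enzyme inhibition was run by a contract laboratory.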

[2] = molecular target: T1, Tyrosine-protein kinase JAK2 (Homo sapiens, UniProt O60674); assay: Inhibition of human JAK2 using poly[Glu:Tyr] as substrate in presence of [gamma-33P]-ATP
[3] = molecular target: Histone deacetylase 7 (Homo sapiens) (UniProt Q8WUI4); assay: Inhibition of N-terminal GST tagged human recombinant HDAC7 (518 to 991 residues) expressed in Baculovirus infected insect cells at 10 uM in presence of ATP relative to control; summary of the method: as §1
[4] = molecular target: Histone deacetylase 11 (Homo sapiens) (UniProt Q96DB2); assay: Inhibition of C-terminal His tagged human recombinant HDAC11 (1 to 347 residues) expressed in Baculovirus infected insect cells at 10 uM in presence of ATP relative to control; summary of the method: as §1
[5] = molecular target: T2, Tyrosine-protein kinase JAK3 (Homo sapiens, UniProt P52333); assay: Inhibition of human JAK3 using GEEEEYFELVKKKK as substrate in presence of [gamma-33P]-ATP
T2 sequence (P52333 whole entry): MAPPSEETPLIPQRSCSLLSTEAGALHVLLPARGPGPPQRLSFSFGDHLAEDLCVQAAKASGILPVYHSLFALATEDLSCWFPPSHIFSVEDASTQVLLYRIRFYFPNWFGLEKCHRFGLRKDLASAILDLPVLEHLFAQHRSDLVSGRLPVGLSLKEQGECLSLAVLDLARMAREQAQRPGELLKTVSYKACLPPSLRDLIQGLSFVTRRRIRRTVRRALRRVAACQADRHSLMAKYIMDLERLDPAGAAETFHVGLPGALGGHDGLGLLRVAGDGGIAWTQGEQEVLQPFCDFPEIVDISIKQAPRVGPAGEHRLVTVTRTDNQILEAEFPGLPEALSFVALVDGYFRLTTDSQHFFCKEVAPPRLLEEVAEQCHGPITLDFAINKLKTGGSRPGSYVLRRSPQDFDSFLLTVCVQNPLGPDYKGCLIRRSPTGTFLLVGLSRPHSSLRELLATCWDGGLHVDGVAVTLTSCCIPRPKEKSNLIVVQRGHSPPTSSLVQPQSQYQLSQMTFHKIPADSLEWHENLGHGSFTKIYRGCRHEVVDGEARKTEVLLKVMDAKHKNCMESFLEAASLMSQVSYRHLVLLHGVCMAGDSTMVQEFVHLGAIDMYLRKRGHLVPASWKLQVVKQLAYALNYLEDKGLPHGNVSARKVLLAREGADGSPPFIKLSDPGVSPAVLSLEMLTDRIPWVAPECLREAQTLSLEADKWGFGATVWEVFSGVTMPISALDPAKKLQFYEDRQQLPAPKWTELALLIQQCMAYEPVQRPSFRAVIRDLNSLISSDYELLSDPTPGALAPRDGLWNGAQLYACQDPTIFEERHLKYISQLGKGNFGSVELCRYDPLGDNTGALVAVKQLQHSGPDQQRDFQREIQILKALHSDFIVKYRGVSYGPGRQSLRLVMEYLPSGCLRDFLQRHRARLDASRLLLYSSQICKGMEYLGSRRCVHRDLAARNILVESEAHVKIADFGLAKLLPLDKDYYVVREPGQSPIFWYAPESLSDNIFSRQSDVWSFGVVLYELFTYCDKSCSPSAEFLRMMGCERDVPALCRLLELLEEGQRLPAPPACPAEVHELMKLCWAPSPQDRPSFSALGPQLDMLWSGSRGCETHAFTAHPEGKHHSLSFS
Summary of the method: (§2)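 Kinase inhibition was tested by radiometric "Hotspot" profiling at a contract laboratory with 10 μM ATP.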

[6] = molecular target: T3, Protein deacetylase HDAC6 (Homo sapiens, UniProt Q9UBN7); assay: Inhibition of N-terminal GST tagged human HDAC6 (1 to 1215 residues) expressed in baculovirus infected insect cells using RHKKAc as substrate in presence of ATP
T3 sequence (Q9UBN7 whole entry): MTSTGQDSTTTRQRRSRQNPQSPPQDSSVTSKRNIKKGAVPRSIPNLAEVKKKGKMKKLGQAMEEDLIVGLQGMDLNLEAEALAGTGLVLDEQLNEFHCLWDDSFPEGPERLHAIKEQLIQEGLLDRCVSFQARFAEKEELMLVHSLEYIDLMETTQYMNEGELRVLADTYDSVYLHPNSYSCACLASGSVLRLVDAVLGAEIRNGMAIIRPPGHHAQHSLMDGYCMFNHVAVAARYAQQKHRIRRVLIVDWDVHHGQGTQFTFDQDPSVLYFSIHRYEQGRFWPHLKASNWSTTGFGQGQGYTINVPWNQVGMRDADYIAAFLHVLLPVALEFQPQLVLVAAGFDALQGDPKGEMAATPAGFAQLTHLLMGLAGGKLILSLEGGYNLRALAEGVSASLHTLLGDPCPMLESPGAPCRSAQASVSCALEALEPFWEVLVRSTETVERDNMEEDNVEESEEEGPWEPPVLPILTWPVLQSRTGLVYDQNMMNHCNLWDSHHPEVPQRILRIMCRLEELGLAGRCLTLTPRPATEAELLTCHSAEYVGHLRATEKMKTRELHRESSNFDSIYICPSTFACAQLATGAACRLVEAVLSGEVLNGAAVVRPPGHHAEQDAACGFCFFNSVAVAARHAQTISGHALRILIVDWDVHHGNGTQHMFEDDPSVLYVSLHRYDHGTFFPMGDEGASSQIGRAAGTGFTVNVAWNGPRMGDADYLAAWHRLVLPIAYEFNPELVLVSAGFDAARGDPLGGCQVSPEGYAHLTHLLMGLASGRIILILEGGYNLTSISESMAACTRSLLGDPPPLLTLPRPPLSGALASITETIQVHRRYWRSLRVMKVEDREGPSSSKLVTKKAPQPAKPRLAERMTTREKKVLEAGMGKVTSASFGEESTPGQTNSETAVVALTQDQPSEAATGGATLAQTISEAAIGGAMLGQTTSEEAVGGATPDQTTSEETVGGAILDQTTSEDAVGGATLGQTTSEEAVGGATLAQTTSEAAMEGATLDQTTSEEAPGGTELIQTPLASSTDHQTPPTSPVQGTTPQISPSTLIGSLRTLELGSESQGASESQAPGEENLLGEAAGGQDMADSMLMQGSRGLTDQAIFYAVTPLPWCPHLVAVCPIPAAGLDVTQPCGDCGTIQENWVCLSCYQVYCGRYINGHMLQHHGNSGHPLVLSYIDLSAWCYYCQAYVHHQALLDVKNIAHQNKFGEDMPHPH

[7] = molecular target: Histone deacetylase 9 (Homo sapiens, UniProt Q9UKV0); assay: Inhibition of HDAC9 (unknown origin) in presence of ATP; summary of the method: as §1
[8] = molecular target: Tyrosine-protein kinase JAK1 (Homo sapiens, UniProt P23458); assay: Inhibition of human JAK1 using poly[Glu:Tyr] as substrate in presence of [gamma-33P]-ATP; summary of the method: as §2
[9] = molecular target: Histone deacetylase 3/Nuclear receptor corepressor 2 (HDAC3/NCoR2) (Homo sapiens, UniProt O15379); assay: Inhibition of human recombinant HDAC3 (1 to 428 residues)/N-terminal GST-tagged NCOR2 (395 to 489 residues) expressed in Baculovirus infected insect cells in presence of ATP; summary of the method: as §1
[10] = molecular target: Histone deacetylase 5 (Homo sapiens, UniProt Q9UQL6); assay: Inhibition of C-terminal His tagged human recombinant HDAC5 (657 to 1123 residues) expressed in Baculovirus infected insect cells in presence of ATP; summary of the method: as §1
[11] = molecular target: Histone deacetylase 8 (Homo sapiens, UniProt Q9BY41); assay: Inhibition of C-terminal His tagged human recombinant HDAC8 (1 to 377 residues) expressed in Baculovirus infected insect cells in presence of ATP; summary of the method: as §1
[12] = molecular target: Histone deacetylase 1 (Homo sapiens, UniProt Q13547); assay: Inhibition of C-terminal FLAG His tagged full length human recombinant HDAC1 (1 to 482 residues) expressed in baculovirus infected sf21 cells using RHKKAc as substrate in presence of ATP
[13] = molecular target: Histone deacetylase 4 (Homo sapiens) (UniProt P56524); assay: Inhibition of N-terminal GST tagged/C-terminal His tagged human recombinant HDAC4 (627 to 1084 residues) expressed in Baculovirus infected insect cells in presence of ATP; conditions: concentration not given here; summary of the method: as §1
[14] = molecular target: Polyamine deacetylase HDAC10 (Homo sapiens, UniProt Q969S8); assay: Inhibition of human HDAC10 using fluorogenic peptide from p53 residues 379 to 382 as substrate in presence of ATP; summary of the method: as §1
[15] = molecular target: Non-receptor tyrosine-protein kinase TYK2 (Homo sapiens, UniProt P29597); assay: Inhibition of human TYK2 using KKSRGDYMTMQIG as substrate in presence of [gamma-33P]-ATP; summary of the method: as §2
[16] = test system: MDA-MB-231; assay: cells; assay type: functional, cell-based; conditions: Homo sapiens, MDA-MB-231, 72 h
[17] = test system: PC-3; assay: cells; assay type: functional, cell-based; conditions: Homo sapiens, PC-3, 72 h
[18] = test system: MCF7; assay: cells; assay type: functional, cell-based; conditions: Homo sapiens, MCF7, 72 h
[19] = test system: HCT-116; assay: Antiproliferative activity against human HCT116 cells after 72 hrs by MTT assay; assay type: functional, cell-based; conditions: HCT-116, 72 h
[20] = test system: HL-60; assay: Antiproliferative activity against human HL60 cells; assay type: functional, cell-based
[21] = test system: HEL 92.1.7; assay: cells; assay type: functional, cell-based; conditions: Homo sapiens, HEL 92.1.7, 36 h
[22] = test system: Jurkat; assay: cells; assay type: functional, cell-based; conditions: Homo sapiens
[23] = molecular target: T1, Tyrosine-protein kinase JAK2; assay: Binding affinity to N-terminal His tagged human recombinant JAK2 (1014 to 1132 residues) expressed in Escherichia coli after 60 to 90 mins by LC/MS analysis; conditions: read-out: Kd(app)

Sequence of Histone deacetylase 1 (Q13547 whole entry, the tested form may be a part): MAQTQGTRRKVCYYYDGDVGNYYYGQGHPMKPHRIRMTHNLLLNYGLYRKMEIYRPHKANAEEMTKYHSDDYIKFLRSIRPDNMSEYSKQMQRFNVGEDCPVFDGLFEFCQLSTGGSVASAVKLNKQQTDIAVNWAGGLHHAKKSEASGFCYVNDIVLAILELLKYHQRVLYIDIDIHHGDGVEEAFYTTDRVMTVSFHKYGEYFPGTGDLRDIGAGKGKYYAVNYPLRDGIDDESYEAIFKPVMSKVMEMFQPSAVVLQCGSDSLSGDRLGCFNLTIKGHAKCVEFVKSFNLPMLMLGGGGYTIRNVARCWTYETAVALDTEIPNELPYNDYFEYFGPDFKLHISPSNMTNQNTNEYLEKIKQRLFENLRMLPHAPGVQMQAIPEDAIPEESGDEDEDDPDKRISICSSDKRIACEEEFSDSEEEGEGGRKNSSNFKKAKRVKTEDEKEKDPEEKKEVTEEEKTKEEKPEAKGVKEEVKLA
T1 sequence (O60674 whole entry, the tested form may be a part): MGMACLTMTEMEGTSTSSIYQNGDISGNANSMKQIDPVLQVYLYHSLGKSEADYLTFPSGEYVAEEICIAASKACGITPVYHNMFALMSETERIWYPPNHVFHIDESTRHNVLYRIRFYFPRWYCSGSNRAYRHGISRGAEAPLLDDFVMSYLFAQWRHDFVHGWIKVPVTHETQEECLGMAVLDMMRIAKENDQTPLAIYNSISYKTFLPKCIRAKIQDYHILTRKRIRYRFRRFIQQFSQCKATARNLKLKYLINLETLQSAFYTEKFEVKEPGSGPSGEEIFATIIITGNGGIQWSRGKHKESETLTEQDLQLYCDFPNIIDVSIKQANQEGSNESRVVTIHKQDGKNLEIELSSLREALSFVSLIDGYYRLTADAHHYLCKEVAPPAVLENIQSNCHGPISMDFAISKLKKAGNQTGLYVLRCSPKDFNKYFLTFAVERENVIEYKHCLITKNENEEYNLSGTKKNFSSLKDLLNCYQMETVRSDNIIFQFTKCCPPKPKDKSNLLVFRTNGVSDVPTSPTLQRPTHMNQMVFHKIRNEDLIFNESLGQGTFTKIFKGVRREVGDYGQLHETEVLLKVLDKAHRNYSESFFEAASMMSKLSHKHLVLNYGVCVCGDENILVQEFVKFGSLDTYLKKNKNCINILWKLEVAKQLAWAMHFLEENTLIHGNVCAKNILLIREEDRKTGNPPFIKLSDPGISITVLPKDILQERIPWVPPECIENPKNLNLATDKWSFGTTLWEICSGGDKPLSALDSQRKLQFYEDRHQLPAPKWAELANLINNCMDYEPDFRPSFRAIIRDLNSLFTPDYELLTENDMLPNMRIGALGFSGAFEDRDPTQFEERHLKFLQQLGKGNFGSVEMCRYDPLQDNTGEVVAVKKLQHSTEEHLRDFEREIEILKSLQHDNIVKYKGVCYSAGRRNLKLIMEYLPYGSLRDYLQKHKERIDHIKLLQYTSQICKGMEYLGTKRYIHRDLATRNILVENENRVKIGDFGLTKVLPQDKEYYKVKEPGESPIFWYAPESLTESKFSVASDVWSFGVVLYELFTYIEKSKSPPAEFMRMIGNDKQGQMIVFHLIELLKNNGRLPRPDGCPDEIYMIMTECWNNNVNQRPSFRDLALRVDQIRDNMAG
Sequence of Histone deacetylase 4 (Homo sapiens) (P56524 whole entry, the tested form may be a part): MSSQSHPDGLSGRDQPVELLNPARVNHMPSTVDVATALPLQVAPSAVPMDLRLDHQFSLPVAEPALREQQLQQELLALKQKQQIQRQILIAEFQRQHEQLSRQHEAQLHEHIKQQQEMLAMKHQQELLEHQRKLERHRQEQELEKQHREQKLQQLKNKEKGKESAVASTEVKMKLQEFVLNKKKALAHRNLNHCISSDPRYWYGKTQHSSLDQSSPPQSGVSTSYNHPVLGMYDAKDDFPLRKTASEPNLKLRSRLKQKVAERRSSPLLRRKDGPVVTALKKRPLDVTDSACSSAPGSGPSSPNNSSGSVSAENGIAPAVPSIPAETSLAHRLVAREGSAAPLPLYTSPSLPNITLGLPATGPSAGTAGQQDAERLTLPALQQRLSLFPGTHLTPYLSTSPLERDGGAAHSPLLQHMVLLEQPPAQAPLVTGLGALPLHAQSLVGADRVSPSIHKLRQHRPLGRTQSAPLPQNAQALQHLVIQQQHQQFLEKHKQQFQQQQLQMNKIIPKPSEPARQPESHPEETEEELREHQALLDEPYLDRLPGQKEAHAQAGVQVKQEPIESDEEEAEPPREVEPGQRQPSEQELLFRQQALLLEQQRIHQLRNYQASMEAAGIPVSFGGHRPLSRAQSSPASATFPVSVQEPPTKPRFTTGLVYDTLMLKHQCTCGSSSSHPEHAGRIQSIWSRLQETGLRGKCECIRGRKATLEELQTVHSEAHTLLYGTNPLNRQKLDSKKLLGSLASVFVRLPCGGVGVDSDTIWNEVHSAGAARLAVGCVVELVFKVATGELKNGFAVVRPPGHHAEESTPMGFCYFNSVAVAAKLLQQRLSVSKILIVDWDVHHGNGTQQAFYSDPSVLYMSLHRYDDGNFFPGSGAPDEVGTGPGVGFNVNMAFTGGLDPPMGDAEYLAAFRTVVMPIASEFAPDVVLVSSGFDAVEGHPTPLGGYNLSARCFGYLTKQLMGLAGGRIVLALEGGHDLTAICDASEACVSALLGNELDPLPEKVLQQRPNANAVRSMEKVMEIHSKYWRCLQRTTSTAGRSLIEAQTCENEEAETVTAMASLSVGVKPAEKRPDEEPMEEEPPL
Sequence of Histone deacetylase 11 (Homo sapiens) (Q96DB2 whole entry, the tested form may be a part): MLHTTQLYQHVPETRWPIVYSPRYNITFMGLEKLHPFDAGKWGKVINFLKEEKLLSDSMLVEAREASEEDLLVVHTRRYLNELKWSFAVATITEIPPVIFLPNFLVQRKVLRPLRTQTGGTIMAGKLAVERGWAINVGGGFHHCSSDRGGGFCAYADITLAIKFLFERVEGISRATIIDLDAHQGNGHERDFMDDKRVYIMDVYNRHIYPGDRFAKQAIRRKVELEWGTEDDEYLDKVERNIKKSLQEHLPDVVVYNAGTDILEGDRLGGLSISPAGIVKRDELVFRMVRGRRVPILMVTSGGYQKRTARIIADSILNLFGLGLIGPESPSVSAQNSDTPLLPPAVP
Sequence of Histone deacetylase 5 (Q9UQL6 whole entry, the tested form may be a part): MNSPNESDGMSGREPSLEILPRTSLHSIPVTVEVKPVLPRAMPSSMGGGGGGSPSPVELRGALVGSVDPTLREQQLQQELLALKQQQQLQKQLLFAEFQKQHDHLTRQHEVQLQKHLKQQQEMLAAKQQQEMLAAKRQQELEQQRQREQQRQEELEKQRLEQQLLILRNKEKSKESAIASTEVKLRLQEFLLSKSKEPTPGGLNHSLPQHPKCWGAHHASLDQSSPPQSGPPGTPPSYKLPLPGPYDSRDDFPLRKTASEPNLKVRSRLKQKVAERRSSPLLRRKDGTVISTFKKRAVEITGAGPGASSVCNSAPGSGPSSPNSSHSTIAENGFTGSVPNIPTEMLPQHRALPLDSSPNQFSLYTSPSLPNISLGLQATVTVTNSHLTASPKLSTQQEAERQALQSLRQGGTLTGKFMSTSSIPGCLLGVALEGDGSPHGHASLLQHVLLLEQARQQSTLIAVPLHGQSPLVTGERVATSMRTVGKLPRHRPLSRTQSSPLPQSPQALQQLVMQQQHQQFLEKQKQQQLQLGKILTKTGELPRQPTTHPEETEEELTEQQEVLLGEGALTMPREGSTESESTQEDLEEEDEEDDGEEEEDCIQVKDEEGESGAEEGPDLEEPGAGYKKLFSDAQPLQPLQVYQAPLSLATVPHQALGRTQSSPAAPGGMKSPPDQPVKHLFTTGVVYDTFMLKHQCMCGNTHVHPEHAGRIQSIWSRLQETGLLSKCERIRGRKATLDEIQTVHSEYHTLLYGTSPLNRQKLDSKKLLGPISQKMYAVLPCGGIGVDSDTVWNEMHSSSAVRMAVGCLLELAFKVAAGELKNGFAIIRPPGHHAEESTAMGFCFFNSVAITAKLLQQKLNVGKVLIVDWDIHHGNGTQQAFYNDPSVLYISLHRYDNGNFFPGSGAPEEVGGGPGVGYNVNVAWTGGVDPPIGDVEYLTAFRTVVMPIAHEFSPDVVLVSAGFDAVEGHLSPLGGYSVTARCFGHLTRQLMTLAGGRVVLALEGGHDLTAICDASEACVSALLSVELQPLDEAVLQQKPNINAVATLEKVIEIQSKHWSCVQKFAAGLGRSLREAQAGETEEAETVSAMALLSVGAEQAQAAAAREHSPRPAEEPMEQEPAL
Sequence of Histone deacetylase 8 (Q9BY41 whole entry, the tested form may be a part): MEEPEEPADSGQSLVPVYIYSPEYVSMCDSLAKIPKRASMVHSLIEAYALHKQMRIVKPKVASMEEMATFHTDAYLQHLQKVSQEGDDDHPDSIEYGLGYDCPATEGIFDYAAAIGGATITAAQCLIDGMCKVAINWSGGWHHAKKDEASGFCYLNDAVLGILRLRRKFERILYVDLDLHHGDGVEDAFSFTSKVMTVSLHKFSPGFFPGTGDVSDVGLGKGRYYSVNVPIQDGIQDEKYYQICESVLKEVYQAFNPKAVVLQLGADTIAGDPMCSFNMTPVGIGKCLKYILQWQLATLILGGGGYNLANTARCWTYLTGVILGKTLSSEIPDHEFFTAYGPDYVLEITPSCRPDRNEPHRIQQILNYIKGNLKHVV
Sequence of Histone deacetylase 2 (Q92769 whole entry, the tested form may be a part): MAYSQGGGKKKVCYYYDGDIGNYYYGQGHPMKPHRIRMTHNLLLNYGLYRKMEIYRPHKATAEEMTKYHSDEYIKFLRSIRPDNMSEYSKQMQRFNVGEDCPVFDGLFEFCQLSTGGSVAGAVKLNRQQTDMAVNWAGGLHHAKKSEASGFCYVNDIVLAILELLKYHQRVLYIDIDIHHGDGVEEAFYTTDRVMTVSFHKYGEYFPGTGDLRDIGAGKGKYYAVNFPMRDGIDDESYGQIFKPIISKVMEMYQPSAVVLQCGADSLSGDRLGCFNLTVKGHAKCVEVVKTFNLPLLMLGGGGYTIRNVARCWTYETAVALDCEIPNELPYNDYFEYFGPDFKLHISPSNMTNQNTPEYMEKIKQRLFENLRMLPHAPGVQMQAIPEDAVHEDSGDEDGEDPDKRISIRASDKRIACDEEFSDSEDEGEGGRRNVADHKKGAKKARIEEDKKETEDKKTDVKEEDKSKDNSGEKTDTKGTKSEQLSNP

Row | Structure (SMILES) | pIC50 [2] | pIC50 [6] | pIC50 [12] | pIC50 [16] | pIC50 [17] | pIC50 [18] | pIC50 [19] | pKd [23] | other results
1 | CC(CCCCCC(=O)NO)n1cc(-c2ncnc3[nH]ccc23)cn1 (configuration not stated) | 7.19 | 9.00 | 8.22 |  |  |  |  |  | pIC50 [1]: 7.33; inhibition [3]: 33%; inhibition [4]: 40%; pIC50 [5]: 6.36; pIC50 [7]: 5.07; pIC50 [8]: 7.96; pIC50 [9]: 7.62; pIC50 [10]: 5.13; pIC50 [11]: 6.51; inhibition [13]: 8%; pIC50 [14]: 7.51; pIC50 [15]: 6.84
2 | CN1CCc2c(c3ccccc3n2Cc2ccc(C(=O)NO)cc2)C1 [TUBASTATIN A] |  |  |  | 4.98 | 5.07 | 5.43 | 5.70 |  | pIC50 [20]: < 5.40; pIC50 [21]: < 5.40; pIC50 [22]: < 5.40
3 | O=C(CCCCCCCn1cc(-c2ncnc3[nH]ccc23)cn1)NO | 6.32 | 8.74 | 7.44 | 4.89 | 4.89 | 4.91 | 4.93 | 5.70 | 
4 | O=C(CCCCCn1cc(-c2ncnc3[nH]ccc23)cn1)NO |  | 8.54 | 6.86 |  | 4.73 | 5.09 | 5.05 |  | 
5 | O=C(CCCCCCC(=O)Nc1ccc(CCCn2cc(-c3ncnc4[nH]ccc34)cn2)cc1)NO | 6.06 | 9.05 | 6.58 | 4.15 | < 4.30 | < 4.30 | 4.64 | 5.70 | 
6 | O=C(CCCCn1cc(-c2ncnc3[nH]ccc23)cn1)NO |  | 8.22 | 6.07 | 4.76 | < 4.00 | 4.89 | 4.34 |  | 
7 | O=C(CCCCCCCCCCn1cc(-c2ncnc3[nH]ccc23)cn1)NO | 7.37 | 7.06 | 5.45 | 4.89 | 4.27 | 4.88 | 4.39 | > 6.00 | 
